The text below walks through data of ChEMBL document CHEMBL1153305, “Preparation and characterization of N-(3-pyridinyl) spirocyclic diamines as ligands for nicotinic acetylcholine receptors” (Bioorg Med Chem Lett, 2009).

The target in data set [1] is T1, Neuronal acetylcholine receptor; alpha4/beta2 (Homo sapiens, UniProt P17787+P43681). In words: Agonist activity at human recombinant alpha4beta2 nAChR expressed in human IMR32 cells assessed as calcium dynamics by FLIPR assay relative to nicotine. The format is functional, cell-based. The procedure, abridged: (§1)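 A cell line expressing human recombinant α4β2 nAChR. Agonism was read as intracellular Ca2+ dynamics by FLIPR. Values are averages of six replicates.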
T1 sequence (P17787 whole entry): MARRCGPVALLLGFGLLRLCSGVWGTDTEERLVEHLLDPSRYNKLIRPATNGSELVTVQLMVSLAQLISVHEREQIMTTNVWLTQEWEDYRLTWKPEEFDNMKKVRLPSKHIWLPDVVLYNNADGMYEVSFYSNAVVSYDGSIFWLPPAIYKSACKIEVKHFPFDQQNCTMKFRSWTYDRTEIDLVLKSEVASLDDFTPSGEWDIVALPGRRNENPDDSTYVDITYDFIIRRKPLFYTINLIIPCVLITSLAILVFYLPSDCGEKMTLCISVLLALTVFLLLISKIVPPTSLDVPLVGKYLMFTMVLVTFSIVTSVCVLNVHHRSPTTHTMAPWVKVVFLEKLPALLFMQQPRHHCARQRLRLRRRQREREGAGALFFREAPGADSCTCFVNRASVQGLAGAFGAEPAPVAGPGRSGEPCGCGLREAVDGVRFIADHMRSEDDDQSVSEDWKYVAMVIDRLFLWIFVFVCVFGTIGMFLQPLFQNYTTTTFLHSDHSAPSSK
T1 sequence (P43681 whole entry): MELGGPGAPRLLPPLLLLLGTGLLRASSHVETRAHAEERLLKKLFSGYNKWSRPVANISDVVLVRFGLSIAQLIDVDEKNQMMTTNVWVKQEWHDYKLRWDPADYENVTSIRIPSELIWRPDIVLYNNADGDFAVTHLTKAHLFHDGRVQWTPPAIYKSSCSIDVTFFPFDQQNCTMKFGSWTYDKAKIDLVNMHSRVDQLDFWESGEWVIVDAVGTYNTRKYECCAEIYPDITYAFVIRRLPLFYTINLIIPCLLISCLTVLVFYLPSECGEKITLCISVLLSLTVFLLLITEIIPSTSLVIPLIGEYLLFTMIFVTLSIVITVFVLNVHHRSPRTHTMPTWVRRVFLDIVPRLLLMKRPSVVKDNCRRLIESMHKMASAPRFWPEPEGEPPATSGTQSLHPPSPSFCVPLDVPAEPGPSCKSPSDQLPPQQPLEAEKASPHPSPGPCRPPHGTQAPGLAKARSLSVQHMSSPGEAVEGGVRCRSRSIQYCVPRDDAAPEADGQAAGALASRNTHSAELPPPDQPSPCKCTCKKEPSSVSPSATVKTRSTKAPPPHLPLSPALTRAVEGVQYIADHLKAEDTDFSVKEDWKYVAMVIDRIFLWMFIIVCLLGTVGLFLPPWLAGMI

In data set [2] the target is T2, Neuronal acetylcholine receptor; alpha3/beta4 (Homo sapiens, UniProt P30926+P32297). In words: Agonist activity at human […] nAChR expressed in human IMR32 cells assessed as calcium dynamics by FLIPR assay relative to nicotine. Type of data set: functional, cell-based. To be noted: IMR-32. The procedure, abridged:
(§2)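 Endogenous α3β4* nAChR in the human neuroblastoma line IMR-32. Agonism was measured as intracellular Ca2+ dynamics by FLIPR, testing up to 100 μM. Values are averages of six replicates.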

For data set [3], the target named is T1, Neuronal acetylcholine receptor; alpha4/beta2. In words: Agonist activity at human recombinant alpha4beta2 nAChR expressed in human IMR32 cells assessed as calcium dynamics by FLIPR assay. Type of data set: functional, cell-based. A digest of the protocol: as §1
Data set [4] concerns the target Neuronal acetylcholine receptor; alpha4/beta2 (Rattus norvegicus, UniProt P09483+P12390). In words: Displacement of [3H]cytisine from alpha4beta2 nAChR in rat brain membrane. The format is cell membranes. A general note: Displacement assays read how much labelled ligand stays bound in the presence of the test substance.
In data set [5] the target is T2, Neuronal acetylcholine receptor; alpha3/beta4. In words: Agonist activity at human […] nAChR expressed in human IMR32 cells assessed as calcium dynamics by FLIPR assay. The format is functional, cell-based, IMR-32. The procedure, abridged:
as §2

The subject of data set [6] is Mus musculus. In words: Analgesic activity in mouse assessed hypolocomotion at 65 umol/kg, ip. The format is functional, organism-based.
In data set [7] the test system is Mus musculus. In words: Analgesic activity in mouse at 62 umol/kg, ip. The format is functional, organism-based. A digest of the protocol: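 Mouse hot plate analgesia model. The compound was given ip, with 62 μmol/kg as the highest dose tested.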
Data set [8] deals with Mus musculus. In words: Decrease in body temperature in mouse at 65 umol/kg, ip. The format is functional, organism-based.
Data set [9] concerns Mus musculus. In words: Toxicity in mouse assessed as behavioral effect at 65 mg/kg, ip. Type of data set: organism-based. Also noted: dose 65 mg/kg, route intraperitoneal. Particulars: in vivo.

Activity calls are given as the source filed them. No cut-off for these calls is given here.

T2 sequence (P30926 whole entry): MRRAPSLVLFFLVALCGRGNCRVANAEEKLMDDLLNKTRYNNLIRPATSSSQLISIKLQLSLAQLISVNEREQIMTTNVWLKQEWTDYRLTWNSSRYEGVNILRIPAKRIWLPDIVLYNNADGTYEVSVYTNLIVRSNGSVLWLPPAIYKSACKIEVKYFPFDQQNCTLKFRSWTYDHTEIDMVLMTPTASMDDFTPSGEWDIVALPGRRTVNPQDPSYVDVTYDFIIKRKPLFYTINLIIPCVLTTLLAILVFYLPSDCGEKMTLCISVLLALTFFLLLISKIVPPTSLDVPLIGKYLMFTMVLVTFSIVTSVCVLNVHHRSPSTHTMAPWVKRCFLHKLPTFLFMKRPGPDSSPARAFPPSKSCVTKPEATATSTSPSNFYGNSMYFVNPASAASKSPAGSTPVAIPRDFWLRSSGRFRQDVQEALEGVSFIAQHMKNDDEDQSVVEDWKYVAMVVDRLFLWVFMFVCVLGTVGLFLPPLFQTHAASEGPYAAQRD
T2 sequence (P32297 whole entry): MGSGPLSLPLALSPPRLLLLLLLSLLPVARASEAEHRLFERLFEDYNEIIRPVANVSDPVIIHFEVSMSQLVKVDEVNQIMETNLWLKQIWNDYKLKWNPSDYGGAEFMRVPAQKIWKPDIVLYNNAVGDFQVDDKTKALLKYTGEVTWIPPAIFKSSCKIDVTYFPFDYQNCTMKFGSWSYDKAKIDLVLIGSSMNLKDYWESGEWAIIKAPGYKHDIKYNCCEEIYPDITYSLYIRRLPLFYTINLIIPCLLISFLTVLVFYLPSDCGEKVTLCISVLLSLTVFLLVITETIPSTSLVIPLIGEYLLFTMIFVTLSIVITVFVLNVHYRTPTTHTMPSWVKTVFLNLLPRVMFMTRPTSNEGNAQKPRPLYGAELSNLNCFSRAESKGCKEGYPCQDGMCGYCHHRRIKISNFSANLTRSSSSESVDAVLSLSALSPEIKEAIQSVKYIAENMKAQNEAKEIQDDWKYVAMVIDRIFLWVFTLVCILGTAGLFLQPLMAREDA
Sequence of Neuronal acetylcholine receptor; alpha4/beta2 (Rattus norvegicus, UniProt P09483+P12390) (P09483 whole entry): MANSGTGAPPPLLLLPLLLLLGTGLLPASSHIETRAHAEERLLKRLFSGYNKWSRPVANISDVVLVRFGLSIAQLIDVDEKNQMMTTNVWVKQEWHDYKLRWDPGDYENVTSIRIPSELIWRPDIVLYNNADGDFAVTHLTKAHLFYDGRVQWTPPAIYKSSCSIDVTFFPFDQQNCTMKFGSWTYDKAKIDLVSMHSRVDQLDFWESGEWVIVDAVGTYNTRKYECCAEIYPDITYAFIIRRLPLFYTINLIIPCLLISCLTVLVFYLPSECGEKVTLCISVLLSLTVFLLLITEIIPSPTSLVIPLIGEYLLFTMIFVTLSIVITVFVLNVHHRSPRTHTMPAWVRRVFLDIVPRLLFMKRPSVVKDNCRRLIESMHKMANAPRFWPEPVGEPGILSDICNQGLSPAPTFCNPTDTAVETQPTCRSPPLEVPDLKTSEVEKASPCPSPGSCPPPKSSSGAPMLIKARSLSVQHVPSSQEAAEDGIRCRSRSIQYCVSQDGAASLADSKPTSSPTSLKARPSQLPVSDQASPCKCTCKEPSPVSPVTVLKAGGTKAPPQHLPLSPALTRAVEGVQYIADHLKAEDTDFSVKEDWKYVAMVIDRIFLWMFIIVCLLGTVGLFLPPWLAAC
Sequence of Neuronal acetylcholine receptor; alpha4/beta2 (Rattus norvegicus, UniProt P09483+P12390) (P12390 whole entry): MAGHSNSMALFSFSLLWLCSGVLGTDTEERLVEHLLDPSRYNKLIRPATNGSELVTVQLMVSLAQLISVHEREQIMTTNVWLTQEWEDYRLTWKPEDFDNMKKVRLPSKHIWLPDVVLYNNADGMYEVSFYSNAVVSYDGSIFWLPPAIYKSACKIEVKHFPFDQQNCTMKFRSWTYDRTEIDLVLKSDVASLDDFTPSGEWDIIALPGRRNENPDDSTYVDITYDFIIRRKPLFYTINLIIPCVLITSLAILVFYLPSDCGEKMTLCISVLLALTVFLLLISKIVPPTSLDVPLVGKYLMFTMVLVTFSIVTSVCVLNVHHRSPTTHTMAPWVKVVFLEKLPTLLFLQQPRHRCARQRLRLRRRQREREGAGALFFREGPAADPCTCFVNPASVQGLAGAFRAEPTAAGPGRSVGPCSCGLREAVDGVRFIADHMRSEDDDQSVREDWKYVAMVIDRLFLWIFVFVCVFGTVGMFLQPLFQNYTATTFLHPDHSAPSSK

For the molecule `c1cncc(N2CCC3(CCNC3)C2)c1` (stereo not drawn), the Activity turned out to be 4% in [1] and 10% in [2]. For the same molecule, the EC50 in [3] and in data set [5] was more than 100000 nM each time. In addition, the inhibition constant (Ki) (commonly the dissociation constant of the complex between target and ligand, obtained from inhibition or displacement) in data set [4] turned out to be 74 nM.
For the molecule `Clc1ccc(N2CCC3(CCNC3)C2)cn1` (stereo not drawn), the Activity in data set [1] worked out at 9%; in [2] it was 2%. In addition, the EC50 in data set [3] and in [5] was more than 100000 nM each time. Moreover, the Ki in data set [4] worked out at 240 nM.
For the molecule `c1cncc(N2CC3CC2CN3)c1` (stereo not drawn), in data set [2], the Activity was 108%. For the same molecule, in [5], the EC50 – broadly, the midpoint of the concentration-response curve – amounted to 6400 nM.
Regarding `Clc1ccc(N2CCC3(CCN3)C2)cn1` (stereo not drawn), the result in the data set with Mus musculus [6], in the data set on Mus musculus [7] and with Mus musculus [8] was Active. Moreover, the values for the Activity in data set [1] and in [2] were 48% and 23%, respectively. Moreover, the EC50 in data set [3] is 2500 nM; in data set [5], 6900 nM. Besides, the affinity in [4] corresponds to a Ki of 21 nM.
Regarding `Clc1ccc(OC[C@H]2CCN2)cn1` [TEBANICLINE], the Activity in data set [1] was determined as 115%; in data set [2], 169%. Further, the 50% effective concentration (EC50) in data set [3] stood at 20 nM; in data set [5] it was 190 nM. The same molecule gave an inhibition constant Ki in data set [4] of 0.048 nM.
As to `Clc1ccc(C2CC3CCC2N3)cn1` (stereo not drawn), the figures for the Activity in data set [1] and in data set [2] were 154% and 132%, respectively.
Regarding `Clc1ccc(N2CCC3(CCCN3)C2)cn1` (stereo not drawn), the Activity in data set [1] was 6%; in data set [2] it was 8%. The EC50 in data set [3] and in data set [5] was more than 100000 nM throughout. In addition, the Ki in [4] was found to be 48 nM.
Consider `c1cncc(N2CCC3(CCCN3)C2)c1` (stereo not drawn) [TC-2216], for which the Activity in [1] worked out at 20%; in data set [2], 15%. Also, the EC50 in [3] and in data set [5] was more than 100000 nM throughout. In data set [4], this molecule had a Ki of 33 nM.
With `c1cncc(N2CC3CNC3C2)c1` (stereo not drawn), the Activity was 122% in data set [1] and 90% in [2]. Further, the figures for the concentration giving a half-maximal response (EC50) in [3] and in data set [5] were 1600 nM and 6100 nM, respectively. For the same molecule, the affinity in data set [4] corresponds to a Ki of 1.2 nM.
For the molecule `c1cncc(N2CCC3(CCN3)C2)c1` (stereo not drawn), the Activity in data set [1] is 44%; in the data set on Mus musculus [9] it was “Non-toxic”; in data set [2], 4%. In addition, the concentration giving a half-maximal response (EC50) in [3] was 25000 nM; in data set [5], more than 100000 nM. Also, in data set [4], the Ki was determined as 11 nM.
